Source: PubChem BioAssay
Biofilm kill mix – clotrimazole potentiators killing C. albicans biofilm, primary screen, 4-compound mixtures; inhibition, % at 7.6 µM; AID 1242, 2008; 0.02% of 120,000 active; C. albicans biofilm persisters + clotrimazole, fluorescence viability; primary screen in compound mixtures of four per well;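 note: compounds exposed to preformed 24 h biofilms for 48 h; 0% = untreated biofilm control and 100% = clotrimazole plus chlorhexidine kill blank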
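Test system: C. albicans CAF4-2 wild-type biofilms; buffer or medium: RPMI/MOPS medium, pH 7.0; schedule: 24 h biofilm formation, then 48 h compound exposure, 37 °C; detection: Alamar Blue fluorescence; measure: percent inhibition of biofilm viability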
Hck-Nef inh – inhibitors of Nef-activated human Hck kinase, primary screen, biochemical, Z-Lyte FRET, 384-well, Hck-YEEI; Tyrosine-protein kinase HCK (Homo sapiens), P08631; Recombinant Hck-YEEI plus Nef, Z-Lyte FRET kinase assay; inhibition, % at 20 µM; 0.68% of 220,000 active; AID 463187, 2010;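 active = Hck-Nef kinase inhibition above about 50%, limit read from the data; inactive = inhibition below that limit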;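 note: 0% = DMSO with Hck plus Nef and 100% = Hck alone without Nef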
p97 inhibitor – inhibitors of human p97 ATPase, primary screen, biochemical; recombinant p97 ATPase, Kinase-Glo ATP luminescence, 3 h; Transitional endoplasmic reticulum ATPase (Homo sapiens), P55072; inhibition, % at 8 µM; 0.42% of 220,000 active; AID 1481, 2009; in the data active = inhibition above about 15%;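 note: 0% = DMSO vehicle and 100% = wells lacking enzyme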
PERK inh – block of dimerizer-induced PERK translation repression, primary screen, PERK inhibitor project, CHO PERK-DD cells, SEAP luminescence, HTS; Eukaryotic translation initiation factor 2-alpha kinase 3 (Homo sapiens), Q9NZJ5; CHO PERK-DD fusion, SEAP luminescence translation reporter; inhibition, % at 5.6 µM; 0.17% of 220,000 active;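 active = inhibition above the mean inhibition of all tested compounds plus 3 SD, set separately per screening campaign, cut at about 2.9% in these data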;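 note: PERK kinase domain activated by AP20187 dimerizer at 100 nM; 0% = DMSO with dimerizer and 100% = rapamycin at 8.4 µM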
eIF4E-4G inh – eIF4E–eIF4G protein interaction inhibitors, primary screen, biochemical, uHTS, TR-FRET, eIF4GI fragment; TR-FRET eIF4E-eIF4GI(517-606) binding, 2 h; inhibition, % at 21.7 µM; 0.37% of 220,000 active; AID 782, 2007;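 active = inhibition above about 30%, limit read from the data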;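 note: 0% = full FRET control wells and 100% = background wells lacking eIF4GI fragment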
14-3-3 Bad inh – inhibitors of 14-3-3 zeta/Bad binding, primary screen, biochemical, TR-FRET, bovine 14-3-3 zeta. inhibition, % at 21.7 µM. AID 781, 2007. 14-3-3 protein zeta/delta (Bos taurus), P63103. 0.71% of 220,000 active. TR-FRET 14-3-3zeta/Dy647-pBad peptide displacement, 1 h;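 active = inhibition above about 70%, limit read from the data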;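 note: 0% = full 14-3-3 plus peptide FRET controls and 100% = background without 14-3-3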
Target sequence (P63103 whole entry, looked up): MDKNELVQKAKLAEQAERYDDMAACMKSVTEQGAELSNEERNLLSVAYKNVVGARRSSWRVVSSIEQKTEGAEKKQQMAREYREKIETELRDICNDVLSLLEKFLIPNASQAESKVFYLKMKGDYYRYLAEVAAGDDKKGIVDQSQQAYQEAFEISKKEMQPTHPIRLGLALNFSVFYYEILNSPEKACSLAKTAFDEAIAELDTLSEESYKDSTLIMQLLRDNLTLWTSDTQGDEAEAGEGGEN
p97 inh conf – p97 ATPase inhibitors, retest, confirmation, biochemical | shares compounds with p97 inhibitor | recombinant p97 ATPase, Kinase-Glo ATP luminescence | inhibition, % at 8 µM | 44% of 760 active | AID 1517, 2009;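 active = percent inhibition of p97 ATPase above a set limit, the primary screen's mean plus 3 SD, cut at about 15% in these data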;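 note: 0% = DMSO wells and 100% = wells lacking p97 protein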
* marks the source's active call; other numbers are inactive results; x = no result shown; ! = not confirmed by another sample; [ ] = dose if it differs, or a comment. Hits are enriched below; roughly 2.2% of the tested compounds scored in any of these assays.

SMILES | Biofilm kill mix | Hck-Nef inh | p97 inhibitor | PERK inh | eIF4E-4G inh | 14-3-3 Bad inh | p97 inh conf
O=c1[nH]c2ccc(S(=O)(=O)N3CCN(c4ccc(F)cc4)CC3)cc2o1 | 18 | 11 | 7 | 2 | -8 | 3 | x
CCCCCCN1CC(O)=C(c2nc3ccccc3[nH]2)C1=N | x | 0 | -2 | -1 | 1 | 13 | x
Cc1c(NC(=O)CN2C(=O)NC3(CCC(C)CC3)C2=O)c(=O)n(-c2ccccc2)n1C (stereo not drawn) | 13 | 14 | -3 | 0 | 1 | 55 | x
COc1cc(CCC(=O)Nc2ccc(Br)c(C(F)(F)F)c2)cc(OC)c1OC | 25 | 1 | -6 | -1 | -1 | -6 | x
CC(=O)Oc1ccc(N(C(C)=O)S(=O)(=O)c2ccc(C)c([N+](=O)[O-])c2)cc1 | 2 | 10 | 3 | 1 | 9 | 13 | x
Cc1cccc(OCCCC(=O)Nc2ccc(S(N)(=O)=O)cc2)c1 | 16 | 14 | 17* | 0 | -2 | 12 | 6
COc1cc(/C=C2/SC(=Nc3ccc(O)cc3)NC2=O)ccc1O | 14 | 46 | 25* | 0 | 3 | -13 | 31*
Brc1ccc2[nH]c3nc(SCCN4CCOCC4)nnc3c2c1 | 15 | 25 | 17*! | -1 | 1 | 6 | 7
c1ccc(CCNc2nc(-c3ccncc3)cs2)cc1 | 5 | 32 | 4 | 0 | 2 | -7 | x
CN(CCC#N)C(=O)CSc1nc2scc(-c3ccccc3)c2c(=O)[nH]1 | 12 | -15 | 16* | 1 | 4 | 7 | 9
Cc1ccc(NC(=S)Nc2cccc3cnccc23)cc1C | 23 | 21 | 24* | -1 | -5 | -15 | 3
Cc1cccc(Nc2cc(C)c3c(O)cccc3n2)c1C | 8 | -5 | 23* | -1 | 0 | -9 | 16*
CCCCCn1c(=O)[nH]c2cc(C(=O)NCc3ccc4c(c3)OCO4)ccc2c1=O | x | 3 | 0 | 0 | -1 | 16 | x
c1ccc(Nc2nc(NCc3ccco3)c3ccccc3n2)cc1 | 31 | 3 | 22* | -1 | 5 | 4 | 28*
O=C1NC(=O)C2(COC(c3ccncc3)OC2)S1 (stereo not drawn) | 6 | 1 | 2 | 0 | -2 | -14 | x
O=C(Nc1ccc(Cl)cc1)c1cccs1 | x | 5 | 6 | 1 | 7 | 0 | x
N#CC1=C(N)Oc2cc(Nc3ccccc3)ccc2C1c1ccncc1 (stereo not drawn) | x | 5 | 20* | 2 | 9 | -2 | 33*
O=C(COC(=O)c1ccc2c(c1[N+](=O)[O-])C(=O)c1ccccc1C2=O)NC1CC1 | 20 | -3 | 23* | 0 | 8 | -1 | 29*
Cc1ccc(C(=O)NCCN2C3=NC[C@@H](Cc4ccccc4)N3C[C@H]2Cc2ccc(O)cc2)cc1Br | 4 | -21 | 20* | 1 | -2 | 3 | 12
Cc1nn(CC(=O)Nc2cccnc2)c(C)c1[N+](=O)[O-] | 5 | 13 | 5 | 1 | 2 | 0 | x
CC(=O)N(/N=C1\Sc2ccccc2C1=O)c1cccc(C)c1 | x | -1 | 15* | 1 | 15 | -4 | 24*
Cc1ccc(/C=C/C2=Cc3c(sc(NC(=O)CSc4n[nH]c(N)n4)c3C#N)C(C)(C)C2)o1 | x | 64* | 19* | 1 | 0 | 2 | 22*
O=C(Cc1ccccc1)NC1(O)C(=O)c2ccccc2C1=O | 21 | 17 | 16* | 0 | -3 | 4 | 15*
NS(=O)(=O)c1ccc(Nc2nc(-c3ccc(O)cc3O)cs2)cc1 | x | 33 | 27* | 0 | -4 | 3 | 51*
C=CC[n+]1c(-c2ccc(OC)cc2)csc1NNC(=O)Nc1ccccc1 | x | 2 | 17* | -1 | 12 | 64 | 1
SMILES | Biofilm kill mix | Hck-Nef inh | p97 inhibitor | PERK inh | eIF4E-4G inh | 14-3-3 Bad inh | p97 inh conf
Cc1ccc(N2C(=O)CC(N3CCc4ccccc43)C2=O)cc1Cl (stereo not drawn) | 9 | -9 | 3 | 1 | -1 | -3 | x
CCOC(=O)c1c(NC(=O)Cn2c(C)nc3ccccc32)sc2c1CCC2 | x | 1 | 2 | 1 | -7 | -5 | x
Cc1nc2ccc(NS(=O)(=O)c3ccc4c(c3)OCCO4)cc2s1 | x | 8 | 2 | 0 | 5 | 4 | x
COc1cc(/C=C2\CC/C(=C\c3ccc(OCCO)c(OC)c3)C2=O)ccc1OCCO | 4 | 2 | 15* | 0 | -2 | -12 | 5
c1ccc(Cc2noc(CN3CCN(CCOc4ccccc4)CC3)n2)cc1 | 13 | 1 | -1 | 0 | -1 | -17 | x
COc1ccccc1CNC(=O)C(C)Sc1ccsc1[N+](=O)[O-] (stereo not drawn) | 15 | 16 | 20* | 0 | 4 | 13 | 8
COc1cc(/C=N/NC(=O)C2COc3ccccc3O2)ccc1O (stereo not drawn) | 20 | 7 | -3 | 1 | 2 | -15 | x
COC(=O)c1c(NC(=O)/C=C/C(=O)O)sc(Cc2ccccc2)c1C | 6 | 4 | 15* | 0 | 7 | 4 | 23*
COC(=O)C1=C(C)NC(C)=C(C(=O)OC)C1c1ccc(C)o1 | 32 | 21 | 1 | -1 | 1 | -5 | x
CCCC12CN3CC(C)(CN(C1)C3c1cccs1)C2=O (stereo not drawn) | 20 | 5 | 6 | 1 | 0 | -2 | x
O=S(=O)(c1ccc(NC(=S)N/N=C/c2ccc(O)c(O)c2)cc1)N1CCOCC1 | 13 | -3 | 19* | 1 | 2 | 3 | 21*
CO/N=C/C1CCN(c2ncc(C(F)(F)F)cc2Cl)C1=O (stereo not drawn) | 15 | 21 | -4 | 1 | -3 | 8 | x
CCOC(=O)C1(CCCc2ccccc2)CCN(C(=O)C(C)n2cncn2)CC1 (stereo not drawn) | 9 | -3 | 4 | 1 | 2 | -16 | x
O=C1c2ccc([N+](=O)[O-])cc2NC(c2ccco2)N1/N=C/c1ccco1 (stereo not drawn) | 15 | -1 | 16* | 1 | 4 | 1 | 8
Nc1c(C(=O)OCC2CCCO2)c2nc3ccccc3nc2n1C1CCCC1 (stereo not drawn) | x | 21 | 17* | -1 | x | x | 5
FC(F)(F)c1nnc2c(Sc3ccccn3)nc3ccccc3n12 | x | 0 | 19* | 0 | 6 | -15 | 6
CC(C)C1OC(c2cccc(NC(=O)c3cccs3)c2)OCC1(C)C (stereo not drawn) | 0 | 23 | 4 | 0 | 0 | -8 | x
CSc1nc(N(CCO)CCO)c2sc3nc(-c4ccco4)c4c(c3c2n1)CCC4 | x | 77* | 20* | 1 | 9 | 10 | 15
